Several values for one entry are separate records, joined by “and”; a condition that tells them apart may be missing. Equal entries are not always repeated.
What was measured:
[1] = Viscosity sensitivity: fluorescence in ethylene glycol/glycerol mixtures; format: physicochemical; conditions: EG/G mixtures 16 to 851 cP; for Viscosity sensitivity χ2: second-order polynomial regression, 25 μM probe
Outline: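 Fluorescence was measured in ethylene glycol/glycerol mixtures spanning 16–851 cP; the two solvents were chosen for closely matched dielectric constants, to minimise polarity effects. χ2 was derived from second-order polynomial regression of intensity against viscosity.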

[2] = Polarity sensitivity: emission across solvents with varying dielectric constants; format: physicochemical; conditions: for Polarity sensitivity: λem versus solvent dielectric constant; for Emission wavelength range (solvatochromism): depending on solvent polarity
[3] = Temperature dependence of fluorescence in methanol/glycerol mixtures; format: physicochemical
Outline: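 Fluorescence of 25 μM probe was measured in methanol/glycerol mixtures of varying viscosity at 25 and 42 °C. Fluorescence fold change was plotted against viscosity.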

[4] = Photophysical characterization by absorption and fluorescence spectroscopy; format: physicochemical; conditions: for Absorbance λabs (maximum absorption wavelength) / Emission λem (maximum emission wavelength) / ε (molar absorption coefficient at maximum absorption wavelength): 25 μM probe in CH3CN/PBS pH 7.4; for Stokes Shift: difference between λabs and λem, CH3CN/PBS pH 7.4
Outline: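 Probe at 25 μM final in CH3CN/PBS (50:50 v/v), pH 7.4. Absorption and emission spectra were recorded, with excitation at each probe's absorption maximum. ε was taken at the absorption maximum, and Stokes shift as the absorption–emission maximum difference. Quantum yield (error limit ±5) was measured in this mixture and also in CH3CN.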

αS = αS (Homo sapiens, UniProt P37840); test: Monitoring αS aggregation over prolonged agitation; format: biochemical; conditions: PBS buffer, 37 °C; for Detection of early αS aggregation species (misfolding, oligomers/protofibrils): 0–40 hours
Aβ1–42 fibrils = test: Amyloid selectivity: turn-on with αS fibrils relative to Aβ1–42 fibrils; format: binding; conditions: 1 μM probe
PDD-derived AFs = PDD-derived AFs (Homo sapiens, UniProt P37840); test: Fluorescence with amplified fibrils; format: binding; conditions: 1 μM probe, 1 μM AFs, average of three PDD patients
Outline: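 Probe (1 μM) was mixed with amplified fibrils (1 μM) or brain lysates from three PDD patients, and the averages are shown. Ex/Em was set per probe: 463/580 or 484/620 nm, with ThT reference at 450/482 nm. Fold change is after subtracting free probe fluorescence in PBS. Error bars are SD of 3 measurements.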

αS/Tau0N4R condensates = test: CLSM staining of αS/tau condensates relative to αS fibrils; conditions: 80 μM αS / 40 μM tau, LLPS buffer
αS monomer = αS monomer (Homo sapiens, UniProt P37840); test: Fluorescence with TMAO-induced αS misfolding/oligomers; format: biochemical
Outline: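 Monomeric αS (50 μM) was exposed to trimethylamine N-oxide at 2, 4 or 6 M to induce misfolding or oligomers, then probe fluorescence was read. Fold change is relative to free probe in Tris buffer containing the same TMAO concentration.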

αS fibrils [5] = biological target: T1, αS fibrils (Homo sapiens, UniProt P37840); test: Concentration-dependent binding λem and local dielectric constant on αS fibrils; conditions: for Dielectric constant of local environment of probe bound to αS fibrils: calculated from fits of λem in solvents, 581 nm for 3c, 617 nm for 4a
αS fibrils [6] = biological target: T1, αS fibrils; test: Binding affinity; conditions: for Kd: read-out: Dissociation constant (Kd), probe 10 nM–10 μM with 100 μM αS fibrils
αS/pLK condensates = test: CLSM staining of αS/pLK LLPS condensates relative to αS fibrils; conditions: αS 100 μM / pLK 0.25 mg/mL, LLPS buffer
Outline: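 Condensates of αS (100 μM) and poly-L-lysine (0.25 mg/mL), doped with 5% Acd-labelled αS (position 94) and 5% FITC-poly-L-lysine, stained and imaged by confocal microscopy. Channels: Acd 430–480 nm (Ex 405 nm); FITC 500–540 nm; probe Ex 561 nm, Em 570–620 or 630–680 nm. Probe intensity in condensates was divided by that with αS fibrils. Buffer: HEPES/NaCl/TCEP pH 7.4 with 15% PEG-8000, room temperature. SD of >3 measurements.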

αS fibrils [7] = biological target: T1, αS fibrils; test: Turn-on fluorescence upon binding to αS fibrils; conditions: for Brightness increase upon binding to αS fibrils / Emission wavelength upon binding to αS fibrils: 10 μM probe, 50 μM αS fibrils; for Fluorescence lifetime (τ) upon binding to αS fibrils: bound to αS fibrils
Outline: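 Emission spectra of 10 μM probe were recorded with 50 μM αS monomer or fibrils. Samples were also photographed under a 365 nm hand-held UV lamp.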

αS fibrils [8] = biological target: T1, αS fibrils; test: Competition binding studies with ThT, Ex6 and BF2846 on αS fibrils; conditions: for Competition with ThT: some ThT emission remained at saturating concentrations
tau fibrils = test: Amyloid selectivity: turn-on with αS fibrils relative to tau fibrils; format: binding; conditions: 1 μM probe
Tau0N4R condensates [9] = test: CLSM staining of Tau0N4R condensates with and without αS; conditions: 40 μM Tau0N4R with or without 80 μM αS
Outline: (§1)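 Confocal imaging of 40 μM Tau0N4R condensates, with or without 80 μM αS, doped with 5% AF488-labelled Tau0N4R. Buffer: 20 mM HEPES, 150 mM NaCl, 1 mM TCEP, pH 7.4, 15% PEG-8000, room temperature. Probe read at Ex 561 nm, Em 630–680 nm; AF488-tau at Ex 488 nm, Em 500–540 nm. Error bars are SD of >3 measurements.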

Tau0N4R condensates [10] = biological target: Tau0N4R condensates (Homo sapiens, UniProt P10636); test: as above; conditions: 40 μM Tau0N4R without αS, 630–680 nm channel
Outline: as §1

[11] = 2 M TMAO, 50 μM αS monomer, 10 μM probe
[12] = 4 M TMAO, 50 μM αS monomer, 10 μM probe
[13] = 6 M TMAO, 50 μM αS monomer, 10 μM probe

Sequence of Tau0N4R condensates (Homo sapiens, UniProt P10636) (P10636 2-383 isoform P10636-6): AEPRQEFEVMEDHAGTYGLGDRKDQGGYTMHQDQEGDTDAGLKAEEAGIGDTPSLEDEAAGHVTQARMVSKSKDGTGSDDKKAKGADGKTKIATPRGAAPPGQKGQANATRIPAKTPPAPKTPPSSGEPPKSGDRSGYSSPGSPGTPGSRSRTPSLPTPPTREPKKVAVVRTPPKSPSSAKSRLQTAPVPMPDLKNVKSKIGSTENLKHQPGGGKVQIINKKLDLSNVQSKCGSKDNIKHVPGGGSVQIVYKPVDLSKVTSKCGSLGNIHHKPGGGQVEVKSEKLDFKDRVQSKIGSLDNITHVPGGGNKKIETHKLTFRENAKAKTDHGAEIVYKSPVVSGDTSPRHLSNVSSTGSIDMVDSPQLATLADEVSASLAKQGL

| Structure (SMILES) | Fluorescence intensity change with viscosity [1] | Viscosity sensitivity χ2 [1] | Polarity sensitivity [2] | Fluorescence change between 25 °C and 42 °C [3] | Absorbance λabs (maximum absorption wavelength) [4] | Emission λem (maximum emission wavelength) [4] | ε (molar absorption coefficient at maximum absorption wavelength) [4] | Fluorescence QY ([4]; CH3CN/PBS pH 7.4, 25 μM) | Stokes Shift [4] | Fluorescence QY ([4]; in CH3CN) | Emission wavelength range (solvatochromism) [2] | Detection of early αS aggregation species (misfolding, oligomers/protofibrils) (αS) | Turn-on for αS fibrils relative to Aβ1–42 fibrils (Aβ1–42 fibrils) | Fluorescence with PDD-derived AFs compared to unamplified lysate (PDD-derived AFs) | Staining: probe intensity ratio αS/Tau condensates to αS fibrils (αS/Tau0N4R condensates) | λem with αS/TMAO (αS monomer; 4 M TMAO) | λem with αS/TMAO (αS monomer; 6 M TMAO) | λem as probe concentration increased (αS fibrils [5]; bound to αS fibrils) | Dielectric constant of local environment of probe bound to αS fibrils (αS fibrils [5]) | Staining efficiency: probe intensity ratio αS/pLK condensates to αS fibrils (αS/pLK condensates) | further results |
| --- | --- | --- | --- | --- | --- | --- | --- | --- | --- | --- | --- | --- | --- | --- | --- | --- | --- | --- | --- | --- | --- |
| Cc1c(C)n2c(/C=C/c3ccc(N)cc3)c(C)c(=O)n2c1=O [3a] | 5.4 fold | 1.0 ×10^−3 | 26.7 | 2.14 fold | 385 nm | 583 nm | 30800 M⁻¹ cm⁻¹ | 0.7% | 198 nm | 1.5% |  |  |  |  |  |  |  |  |  |  |  |
| CNc1ccc(/C=C/c2c(C)c(=O)n3c(=O)c(C)c(C)n23)cc1 [3b] | 4.68 fold | 0.7 ×10^−3 | 30.7 |  | 399 nm | 591 nm | 26400 M⁻¹ cm⁻¹ | 0.5% | 192 nm | 2.0% | 486–640 nm |  |  |  |  |  |  |  |  |  |  |
| Cc1c(C)n2c(/C=C/c3ccc(N(C)C)cc3)c(C)c(=O)n2c1=O [3c] | 3.82 fold | 0.6 ×10^−3 | 32.1 | 2.48 fold | 418 nm | 604 nm | 30400 M⁻¹ cm⁻¹ | 0.5% | 186 nm | 7.3 ± 0.3% and 7.3% |  | unable to detect changes within 20 h | 5.2 fold | 2.4 fold | 0.37 fold | 566 nm | 560 nm | 575 to 581 nm | 35.9 | 0.68 fold | λem shift as concentration increased (αS fibrils [5]; bound to αS fibrils): 6 nm; Kd (αS fibrils [6]): 1450 ± 430 nM; Brightness increase upon binding to αS fibrils (αS fibrils [7]): 476 fold; Emission wavelength upon binding to αS fibrils (αS fibrils [7]): 580 nm; Fluorescence lifetime (τ) upon binding to αS fibrils (αS fibrils [7]): 2.27 ns; Displacement of probe fluorescence by BF2846 (Site B binder) (αS fibrils [8]): partially displaced; Displacement of probe fluorescence by Ex6 (Site A binder) (αS fibrils [8]): not displaced; Competition with ThT (αS fibrils [8]): competed with the promiscuous binder ThT; Turn-on for αS fibrils relative to tau fibrils (tau fibrils): 2.8 fold |
| Cc1c(C)n2c(/C=C/C=C/c3ccc(N(C)C)cc3)c(C)c(=O)n2c1=O [4a] | around 3 fold |  | ~ 31.5 |  | 436 nm | 640 nm | 36700 M⁻¹ cm⁻¹ | 0.6% | 204 nm | 13.5% | 486–640 nm |  | 15 fold | 2.6 fold | 1.12 fold | 606 nm | 601 nm | 617 to 618 nm | 27.6 | 1.11 fold | Increase in fluorescence intensity within 20 hours of αS aggregation (αS; agitation): 15 fold; λem with αS/TMAO (αS monomer; 2 M TMAO): 604 nm; Sensitivity (turn-on) relative to 3c (αS monomer; [11]): 2.2 fold; Sensitivity (turn-on) relative to ThT (αS monomer; [11]): 3.1 fold; Sensitivity (turn-on) relative to 3c (αS monomer; [12]): 2.9 fold; Sensitivity (turn-on) relative to ThT (αS monomer; [12]): 5.2 fold; Turn-on relative to 2a (so in the source) (αS monomer; [13]): 1.2 fold; Turn-on relative to ThT (αS monomer; [13]): 1.5 fold; Affinity relative to 3c (αS fibrils [6]; Kd ratio 3c/4a): 3.5 times; Kd (αS fibrils [6]): 420 ± 250 nM; Brightness increase upon binding to αS fibrils (αS fibrils [7]): 383 fold; Emission wavelength upon binding to αS fibrils (αS fibrils [7]): 620 nm; Fluorescence lifetime (τ) upon binding to αS fibrils (αS fibrils [7]): 1.27 ns; λem shift ([2]; across solvents with dielectric constants from 2.38 to 8.93): 64 nm; Displacement of probe fluorescence by BF2846 (Site B binder) (αS fibrils [8]): not affected; Displacement of probe fluorescence by Ex6 (Site A binder) (αS fibrils [8]): not affected; Competition with ThT (αS fibrils [8]): competed with the promiscuous binder ThT; Turn-on for αS fibrils relative to tau fibrils (tau fibrils): 11 fold; Fluorescence in αS-containing tau condensates compared to tau-only condensates (Tau0N4R condensates [9]): 3.8 fold; Staining of tau-only condensates (Tau0N4R condensates [10]): minimal staining |
| Cc1ccc2c(c1)sc(-c1ccc(N(C)C)cc1)[n+]2C [ThT, Thioflavin-T, reference compound] |  |  |  |  |  |  |  |  |  |  |  | only tracking mature fibrils |  | failed to distinguish AFs from lysate | 0.34 fold |  |  |  |  | 0.15 fold |  |

Source: paper PMC12443483 (Journal of the American Chemical Society, 2025)
